Activity calls are given as the source filed them. The rule behind the calls is not given here.
Key:
[1] = biological target: HAT1/Rbap46 (Homo sapiens, UniProt O14929+Q16576); experiment: (§1) Inhibition of C-terminal FLAG tagged full length human HAT1/Rbap46 transfected in HEK293F cells using histone H4 peptide as substrate and 4-pentynoyl-CoA as cofactor preincubated for 10 mins followed by 4-pentynoyl-CoA addition and measured after 1 hr by amplex red dye based fluorescence analysis; type: cell-based
Chain of HAT1/Rbap46 (Q16576 whole entry): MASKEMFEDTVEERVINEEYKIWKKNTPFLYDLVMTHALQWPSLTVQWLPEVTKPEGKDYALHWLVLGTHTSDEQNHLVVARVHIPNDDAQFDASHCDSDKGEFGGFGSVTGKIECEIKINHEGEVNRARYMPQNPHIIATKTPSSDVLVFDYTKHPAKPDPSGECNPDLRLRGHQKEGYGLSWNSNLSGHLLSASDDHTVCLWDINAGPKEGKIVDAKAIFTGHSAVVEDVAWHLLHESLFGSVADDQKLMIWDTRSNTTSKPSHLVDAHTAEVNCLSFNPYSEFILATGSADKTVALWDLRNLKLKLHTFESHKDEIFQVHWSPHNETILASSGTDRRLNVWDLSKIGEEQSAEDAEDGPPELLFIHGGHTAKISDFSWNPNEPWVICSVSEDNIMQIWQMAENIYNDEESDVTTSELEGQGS
Chain of HAT1/Rbap46 (O14929 whole entry): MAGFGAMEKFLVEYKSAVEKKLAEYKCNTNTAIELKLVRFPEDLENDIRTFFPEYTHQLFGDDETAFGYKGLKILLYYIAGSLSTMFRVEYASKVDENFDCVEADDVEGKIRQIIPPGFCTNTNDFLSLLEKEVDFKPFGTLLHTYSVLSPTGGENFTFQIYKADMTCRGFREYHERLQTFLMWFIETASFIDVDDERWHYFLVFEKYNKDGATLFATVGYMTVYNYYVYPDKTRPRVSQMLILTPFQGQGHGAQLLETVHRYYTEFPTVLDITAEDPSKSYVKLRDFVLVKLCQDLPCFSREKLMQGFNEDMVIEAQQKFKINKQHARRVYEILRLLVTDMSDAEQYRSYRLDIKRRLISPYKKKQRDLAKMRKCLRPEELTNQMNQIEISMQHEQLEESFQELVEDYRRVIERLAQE

[2] = biological target: T1, HAT1/Rbap46 (Homo sapiens) (UniProt Q16576+O14929); experiment: as §1, with “analysis relative to control” for “analysis”; type: cell-based; set-up: concentration or dose not given beside the values; conditions: time 70.0 min
T1 sequence (O14929 2-419 partner limits assumed): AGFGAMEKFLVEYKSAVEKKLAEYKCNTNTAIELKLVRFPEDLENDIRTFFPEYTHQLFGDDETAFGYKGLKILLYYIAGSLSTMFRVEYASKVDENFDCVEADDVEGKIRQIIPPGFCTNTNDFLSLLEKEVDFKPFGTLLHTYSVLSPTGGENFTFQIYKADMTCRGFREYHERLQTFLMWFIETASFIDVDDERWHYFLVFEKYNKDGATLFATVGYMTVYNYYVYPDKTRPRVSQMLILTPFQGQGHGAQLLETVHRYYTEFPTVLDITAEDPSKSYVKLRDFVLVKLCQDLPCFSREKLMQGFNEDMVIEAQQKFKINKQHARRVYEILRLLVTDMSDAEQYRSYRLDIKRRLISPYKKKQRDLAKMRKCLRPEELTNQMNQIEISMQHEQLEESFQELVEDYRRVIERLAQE
T1 sequence (Q16576 2-425 limits assumed): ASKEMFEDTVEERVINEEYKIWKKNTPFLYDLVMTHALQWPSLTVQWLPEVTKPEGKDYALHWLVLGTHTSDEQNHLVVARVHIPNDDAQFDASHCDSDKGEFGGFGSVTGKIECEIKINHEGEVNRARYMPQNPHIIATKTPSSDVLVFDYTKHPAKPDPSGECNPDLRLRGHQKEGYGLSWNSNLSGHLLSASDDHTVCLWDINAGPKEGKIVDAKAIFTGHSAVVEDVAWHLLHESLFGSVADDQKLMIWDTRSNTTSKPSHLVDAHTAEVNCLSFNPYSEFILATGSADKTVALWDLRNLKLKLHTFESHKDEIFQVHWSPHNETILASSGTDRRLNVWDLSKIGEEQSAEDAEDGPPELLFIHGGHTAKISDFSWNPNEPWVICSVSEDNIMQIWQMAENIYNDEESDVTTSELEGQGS

[3] = biological target: T1, HAT1/Rbap46 (Homo sapiens); experiment: as §1, with “cofactor at 100 uM” for “cofactor”, “analysis relative to control” for “analysis”; type: cell-based; conditions: time 70.0 min
[4] = biological target: T1, HAT1/Rbap46 (Homo sapiens); experiment: as §1, with “cofactor at 1 to 100 uM” for “cofactor”, “analysis relative to control” for “analysis”; type: cell-based; conditions: dose 1-100 µM, time 70.0 min
[5] = tested on: HCC1806; experiment: Cytotoxicity against human HCC1806 cells assessed as inhibition of cell growth incubated for 48 hrs by celltiter blue analysis; type: functional, cell-based
[6] = biological target: T1, HAT1/Rbap46 (Homo sapiens); experiment: as §1, with “cofactor at 10 uM” for “cofactor”, “to 4 hrs” for “hr”; type: cell-based; conditions: time 70-250 min
[7] = Observed clearance in CD1 mouse at 100 mg/kg, ip measured after 15 to 4320 mins by LC-MS/MS analysis; type: ADME, organism-based; conditions: in vivo, time 15-4320 min
Procedure, shortened: (§2)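 Mice received one intraperitoneal injection at 100 mg/kg. Plasma concentrations of the drug were followed over time, out to 72 h, and PK parameters were derived from the plasma concentration–time profile.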

[8] = biological target: Histone acetyltransferase KAT2B (Homo sapiens) (UniProt Q92831); experiment: Inhibition of human pCAF at 100 uM incubated for 20 mins followed by 3H-Acetyl CoA addition and measured after 30 mins; conditions: time 50.0 min
[9] = Cmax in CD1 mouse at 100 mg/kg, ip measured after 1 hr by LC-MS/MS analysis; type: ADME, organism-based; set-up: dose 100 mg/kg, time 1 hrs, route ip; conditions: in vivo; procedure, shortened: as §2
[10] = species: Homo sapiens; experiment: Inhibition of FAD-dependent oxidase (unknown origin)
[11] = biological target: Histone acetyltransferase KAT5 (Homo sapiens, UniProt Q92993); experiment: Inhibition of human KAT5 incubated for 20 mins followed by 3H-Acetyl CoA addition and measured after 30 mins
[12] = Terminal elimination half life in CD1 mouse at 100 mg/kg, ip measured after 15 to 4320 mins by LC-MS/MS analysis; type: ADME, organism-based; conditions: in vivo, time 15-4320 min, read-out: LambdaZ; procedure, shortened: as §2
[13] = Observed apparent volume of distribution during terminal phase in CD1 mouse at 100 mg/kg, ip measured after 15 to 4320 mins by LC-MS/MS analysis; type: ADME, organism-based; conditions: in vivo, time 15-4320 min, read-out: Vz/F; procedure, shortened: as §2
[14] = Cmax in CD1 mouse at 100 mg/kg, ip measured after 72 hrs by LC-MS/MS analysis; type: ADME, organism-based; set-up: time 72 hrs, dose 100 mg/kg, route ip; conditions: in vivo; procedure, shortened: as §2
[15] = tested on: Mus musculus; experiment: In vivo inhibition of HAT-1 in NSG mouse xenografted with human A549 cells assessed as reduction in Histone H4 lysine 12 acetylation in tumor administered as single ip injection and measured after 24 hrs by immunofluorescence analysis; type: functional, organism-based; conditions: dose 25-100 mg/kg
Procedure, shortened: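 A549 tumours were established in NSG mice and given one i.p. dose of vehicle or drug. Tumours were harvested 24 h later and sections immunostained for H4K12Ac. Median nuclear fluorescence was taken from all nuclei in 2 images per group; one-way ANOVA.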

[16] = Toxicity in mouse assessed as signs of distress at 500 mg/kg, ip administered as single dose; type: organism-based; conditions: in vivo
[17] = Tmax in CD1 mouse at 100 mg/kg, ip measured after 15 to 4320 mins by LC-MS/MS analysis; type: ADME, organism-based; conditions: in vivo, time 15-4320 min; procedure, shortened: as §2
[18] = AUClast in CD1 mouse at 100 mg/kg, ip measured after 15 to 4320 mins by LC-MS/MS analysis; type: ADME, organism-based; set-up: time lower 15 min, dose 100 mg/kg, time upper 4320 min, route ip; conditions: in vivo; procedure, shortened: as §2
[19] = biological target: Histone acetyltransferase KAT6B (Homo sapiens, UniProt Q8WYB5); experiment: Inhibition of human MYST4 incubated for 20 mins followed by 3H-Acetyl CoA addition and measured after 30 mins
Chain of Histone acetyltransferase KAT6B (Q8WYB5 whole entry): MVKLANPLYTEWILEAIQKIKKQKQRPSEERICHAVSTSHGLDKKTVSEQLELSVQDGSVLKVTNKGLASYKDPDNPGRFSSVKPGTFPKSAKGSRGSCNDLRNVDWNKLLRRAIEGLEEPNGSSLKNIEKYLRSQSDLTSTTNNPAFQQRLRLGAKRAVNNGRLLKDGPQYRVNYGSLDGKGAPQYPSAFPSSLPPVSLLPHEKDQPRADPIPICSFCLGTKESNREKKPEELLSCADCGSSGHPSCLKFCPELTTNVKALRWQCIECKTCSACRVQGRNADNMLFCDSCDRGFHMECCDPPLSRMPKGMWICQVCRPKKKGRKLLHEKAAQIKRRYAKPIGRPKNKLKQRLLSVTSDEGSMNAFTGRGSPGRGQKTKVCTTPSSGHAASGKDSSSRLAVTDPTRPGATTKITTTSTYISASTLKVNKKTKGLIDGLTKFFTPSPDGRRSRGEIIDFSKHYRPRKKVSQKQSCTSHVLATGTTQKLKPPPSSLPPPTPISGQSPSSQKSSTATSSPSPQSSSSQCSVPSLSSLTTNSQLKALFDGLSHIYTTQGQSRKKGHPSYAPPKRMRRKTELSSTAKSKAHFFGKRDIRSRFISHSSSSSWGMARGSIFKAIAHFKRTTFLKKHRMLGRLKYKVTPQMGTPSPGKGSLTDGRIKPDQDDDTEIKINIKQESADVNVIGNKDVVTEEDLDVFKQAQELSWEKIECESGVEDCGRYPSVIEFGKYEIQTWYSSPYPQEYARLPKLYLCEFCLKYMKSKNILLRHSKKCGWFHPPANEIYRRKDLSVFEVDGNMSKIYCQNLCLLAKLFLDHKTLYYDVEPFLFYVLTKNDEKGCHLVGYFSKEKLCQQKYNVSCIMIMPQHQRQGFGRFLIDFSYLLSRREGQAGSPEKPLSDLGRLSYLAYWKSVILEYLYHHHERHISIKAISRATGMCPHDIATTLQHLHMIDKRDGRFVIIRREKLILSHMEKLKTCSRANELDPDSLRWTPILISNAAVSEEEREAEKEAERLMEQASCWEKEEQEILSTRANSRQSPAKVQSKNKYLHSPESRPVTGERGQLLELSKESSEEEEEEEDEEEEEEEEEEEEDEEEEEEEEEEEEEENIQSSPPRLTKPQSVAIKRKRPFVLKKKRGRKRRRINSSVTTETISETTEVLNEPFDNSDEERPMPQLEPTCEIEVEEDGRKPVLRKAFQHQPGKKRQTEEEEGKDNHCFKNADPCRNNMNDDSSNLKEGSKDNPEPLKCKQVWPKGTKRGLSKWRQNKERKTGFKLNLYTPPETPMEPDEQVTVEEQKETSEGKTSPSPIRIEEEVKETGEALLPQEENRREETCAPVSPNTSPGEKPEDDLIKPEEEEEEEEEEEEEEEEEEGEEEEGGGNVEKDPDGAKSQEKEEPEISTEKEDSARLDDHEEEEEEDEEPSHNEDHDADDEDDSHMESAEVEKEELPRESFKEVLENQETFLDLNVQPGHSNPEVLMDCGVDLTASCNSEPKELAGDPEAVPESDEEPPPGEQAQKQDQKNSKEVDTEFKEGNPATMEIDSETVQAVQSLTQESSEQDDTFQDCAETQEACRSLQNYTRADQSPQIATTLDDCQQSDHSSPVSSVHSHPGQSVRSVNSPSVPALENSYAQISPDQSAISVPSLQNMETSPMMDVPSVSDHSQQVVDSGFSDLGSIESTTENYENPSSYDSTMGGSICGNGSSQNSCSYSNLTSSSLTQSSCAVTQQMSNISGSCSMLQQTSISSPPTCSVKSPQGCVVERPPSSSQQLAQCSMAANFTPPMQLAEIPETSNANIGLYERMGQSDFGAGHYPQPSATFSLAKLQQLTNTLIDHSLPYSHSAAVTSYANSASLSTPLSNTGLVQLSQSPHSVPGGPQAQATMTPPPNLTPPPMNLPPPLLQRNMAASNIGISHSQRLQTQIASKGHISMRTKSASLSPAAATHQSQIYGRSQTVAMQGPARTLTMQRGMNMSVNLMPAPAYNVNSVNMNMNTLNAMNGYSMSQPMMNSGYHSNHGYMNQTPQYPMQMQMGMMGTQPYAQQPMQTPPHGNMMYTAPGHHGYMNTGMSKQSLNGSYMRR

[20] = tested on: HCC1806; experiment: Cytotoxicity against human HCC1806 cells assessed as inhibition of cell growth by resazurin dye based fluorescence analysis; type: functional
Procedure, shortened: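 HCC1806 cells were treated across a range of doses. Growth was read by resazurin reduction to resorufin, with fluorescence at 590 nm.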

[21] = Toxicity in mouse assessed as drug tolerance up to 250 mg/kg, ip administered as single dose; type: organism-based; conditions: in vivo
[22] = tested on: A549; experiment: Antitumor activity against human A549 cells xenografted in NSG mouse assessed as reduction in tumor growth at 50 to 100 mg/kg, ip administered once for every 3 days starting from day 13 post tumor implantation by digital caliper method; type: functional, organism-based; conditions: dose 50-100 mg/kg
Procedure, shortened: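 A549 cells were implanted in both flanks of NSG mice and tumours were allowed to establish for 13 days. Vehicle or drug (50 or 100 mg/kg) was then injected i.p. once every third day.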

[23] = biological target: Histone acetyltransferase KAT2A (Homo sapiens) (UniProt Q92830); experiment: Inhibition of human GCN5 at 100 uM incubated for 20 mins followed by 3H-Acetyl CoA addition and measured after 30 mins; conditions: time 50.0 min
Chain of Histone acetyltransferase KAT2A (Homo sapiens) (Q92830 2-837 limits assumed): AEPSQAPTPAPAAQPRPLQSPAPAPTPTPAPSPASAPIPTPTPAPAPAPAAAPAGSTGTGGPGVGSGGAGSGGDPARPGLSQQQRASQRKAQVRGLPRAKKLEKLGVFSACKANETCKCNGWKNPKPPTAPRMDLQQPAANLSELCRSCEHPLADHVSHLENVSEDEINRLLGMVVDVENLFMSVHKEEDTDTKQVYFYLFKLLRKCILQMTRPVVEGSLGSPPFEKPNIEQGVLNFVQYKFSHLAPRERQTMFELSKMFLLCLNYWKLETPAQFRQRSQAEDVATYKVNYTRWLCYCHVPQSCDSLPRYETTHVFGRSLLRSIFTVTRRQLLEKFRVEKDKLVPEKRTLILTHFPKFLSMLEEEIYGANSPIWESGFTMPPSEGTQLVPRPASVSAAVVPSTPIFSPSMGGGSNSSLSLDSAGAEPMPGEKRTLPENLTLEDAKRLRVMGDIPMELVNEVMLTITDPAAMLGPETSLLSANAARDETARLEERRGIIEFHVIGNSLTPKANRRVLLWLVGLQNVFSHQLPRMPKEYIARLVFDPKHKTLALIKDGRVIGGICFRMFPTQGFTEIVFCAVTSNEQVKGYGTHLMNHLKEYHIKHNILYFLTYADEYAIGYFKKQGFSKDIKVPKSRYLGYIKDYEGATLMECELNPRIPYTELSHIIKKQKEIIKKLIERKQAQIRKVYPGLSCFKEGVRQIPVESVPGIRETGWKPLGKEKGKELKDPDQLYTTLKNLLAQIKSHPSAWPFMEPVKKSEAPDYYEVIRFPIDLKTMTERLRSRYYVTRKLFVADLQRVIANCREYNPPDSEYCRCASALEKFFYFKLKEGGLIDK

## O=c1nc2n(CC(O)C(O)C(O)C(O)CO)c3cc(Cl)c(Cl)cc3nc-2c(=O)[nH]1 (stereo not given)
[1]
  IC50: 62.6 µM
[2]
  inhibition: 46%
[3]
  inhibition: 31%

## CCc1cc2c(cc1Cl)nc1c(=O)[nH]c(=O)nc-1n2CCCc1ccc(Br)cc1
[3]
  inhibition: 9%

## O=C1CN2Cc3c(ccc(Cl)c3Cl)N=C2N1
[3]
  inhibition: -5%

## CCc1cc2c(cc1Cl)nc1c(=O)[nH]c(=O)nc-1n2CCOCC1CCCC1
[3]
  inhibition: 47%

## O=C(O)Cc1ccc(/N=N/c2c(O)c(C(=O)O)cc3ccccc23)cc1
[2]
  inhibition: 72.2%

## O=c1nc2n(CCN(CO)CO)c3cc(Cl)c(Cl)cc3nc-2c(=O)[nH]1
[2]
  inhibition: 37%
[3]
  inhibition: 17%

## CCc1cc2c(cc1Cl)nc1c(=O)[nH]c(=O)nc-1n2CCCOc1ccc(C)cc1
[3]
  inhibition: 12%

## CCc1cc2c(cc1Cl)nc1c(=O)[nH]c(=O)nc-1n2CCOCc1cccc(C(F)(F)F)c1
[3]
  inhibition: 23%

## CCc1cc2c(cc1Cl)nc1c(=O)[nH]c(=O)nc-1n2C[C@H](O)[C@H](O)[C@H](O)CO
[2]
  inhibition: 59%
[3]
  inhibition: 40%

## CCCC(=O)OC[C@@H](OC(=O)CCC)[C@@H](OC(=O)CCC)[C@H](Cn1c2nc(=O)[nH]c(=O)c-2nc2cc(C)c(C)cc21)OC(=O)CCC
[1]
  IC50: 17 µM

## CCc1cc2c(cc1Cl)nc1c(=O)[nH]c(=O)nc-1n2CCOCc1ccc(-c2ccccc2)cc1
[3]
  inhibition: 17%

## CCc1cc2c(cc1Cl)nc1c(=O)[nH]c(=O)nc-1n2CCOc1cccc(C(F)(F)F)c1
[3]
  inhibition: 11%

## Cc1cc2nc3[nH]c(=O)[nH]c(=O)c3nc2cc1C
[3]
  inhibition: 7%
[4]
  inhibition: inactive

## CCc1cc2c(cc1Cl)nc1c(=O)[nH]c(=O)nc-1n2CCCOc1ccc(C#N)cc1
[3]
  inhibition: 25%

## CCc1cc2c(cc1Cl)nc1c(=O)[nH]c(=O)nc-1n2CCOc1ccccn1
[3]
  inhibition: 55%

## Cc1cc2nc3c(=O)[nH]c(=O)nc-3n(C[C@H](O)[C@H](O)[C@H](O)CO)c2cc1N(C)C
[5]
  inhibition: Active
[3]
  inhibition: 7%

## Cc1cc2nc3c(=O)[nH]c(=O)nc-3n(C[C@H](O)[C@H](O)[C@H](O)COP(=O)(O)O)c2cc1C
[4]
  inhibition: inactive

## CCc1cc2c(cc1Cl)nc1c(=O)[nH]c(=O)nc-1n2CCOc1cccc(F)c1
[3]
  inhibition: 17%

## CCc1cc2nc3c(=O)[nH]c(=O)nc-3n(C[C@H](O)[C@H](O)[C@H](O)CO)c2cc1Cl
[2]
  inhibition: 64%
[3]
  inhibition: 61%

## CCc1cc2c(cc1Cl)nc1c(=O)[nH]c(=O)nc-1n2CCOc1ccc(Br)cc1
[3]
  inhibition: 8%

## CCc1cc2c(cc1Cl)nc1c(=O)[nH]c(=O)nc-1n2CCOCc1cccc(F)c1
[3]
  inhibition: 24%

## CCc1cc2c(cc1Cl)nc1c(=O)[nH]c(=O)nc-1n2CCOCc1ccccc1
[3]
  inhibition: 49%

## CCc1cc2c(cc1Cl)nc1c(=O)[nH]c(=O)nc-1n2CCO
[3]
  inhibition: 54%

## CCc1cc2c(cc1Cl)nc1c(=O)[nH]c(=O)nc-1n2CCOCc1ccc(C#N)cc1
[3]
  inhibition: 26%

## CC(=O)N[C@@H](CCCCNC(=O)SCCNC(=O)CCNC(=O)[C@H](O)C(C)(C)COP(=O)(O)OP(=O)(O)OC[C@H]1O[C@@H](n2cnc3c(N)ncnc32)[C@H](O)[C@@H]1OP(=O)(O)O)C(N)=O
[6]
  inhibition: inactive

## CCc1cc2c(cc1Cl)nc1c(=O)[nH]c(=O)nc-1n2CCOCC1CCN(C(=O)OC(C)(C)C)CC1
[3]
  inhibition: 50%

## CCc1cc2c(cc1Cl)nc1c(=O)[nH]c(=O)nc-1n2CCOCC(C)(C)C
[3]
  inhibition: 40%

## CCc1cc2c(cc1Cl)nc1c(=O)[nH]c(=O)nc-1n2CCOc1ccc(C)cc1
[3]
  inhibition: 20%

## CCc1cc2c(cc1Cl)nc1c(=O)[nH]c(=O)nc-1n2CCOCC1CCNCC1
[3]
  inhibition: 60%

## CC(=O)Nc1cc2[nH]c3nc(=O)n(CC4CCCCC4)c(=O)c-3nc2cc1C
[2]
  inhibition: 25%

## CCc1cc2c(cc1Cl)nc1c(=O)[nH]c(=O)nc-1n2CC(C)(C)C
[3]
  inhibition: 62%

## Cc1cc2cc3c(=O)[nH]c(=O)cc-3n(CC(O)C(O)C(O)CO)c2cc1C (stereo not given)
[2]
  inhibition: 66.4%

## Oc1ccccc1C1=NC2c3ccccc3-c3ccccc3C2N1 (stereo not given)
[2]
  inhibition: 69%

## CCc1cc2c(cc1Cl)nc1c(=O)[nH]c(=O)nc-1n2CCOC(C)=O
[3]
  inhibition: 49%

## CCc1cc2c(cc1Cl)nc1c(=O)[nH]c(=O)nc-1n2CCCc1cc(F)cc(F)c1
[3]
  inhibition: 15%

## CCc1cc2c(cc1Cl)nc1c(=O)[nH]c(=O)nc-1n2CCOCC(C)C
[7]
  CL/F: 6.2 mL/min/kg
[8]
  inhibition: inactive
[9]
  Cmax: 70.1 µM
[10]
  inhibition: inactive
[11]
  IC50: > 100 µM
[12]
  half-life: 1520 min
[13]
  Vd/F: 13.6 L/kg
[14]
  Cmax: 2050 nM
[15]
  inhibition: Dose-Dependent Effect
[16]
  Activity: Toxic
[17]
  Tmax: 1 h
[18]
  AUC(0-t): 641 µM·h
[19]
  IC50: > 100 µM
[20]
  EC50: 10.4 µM
[21]
  Activity: Non-Toxic
[22]
  Activity: Active
[23]
  inhibition: inactive

## CCC(=O)Nc1cc2[nH]c3nc(=O)n(Cc4ccccc4)c(=O)c-3nc2cc1C
[2]
  inhibition: 28%

## CCc1cc2c(cc1Cl)nc1c(=O)[nH]c(=O)nc-1n2CCOc1cc(F)cc(F)c1
[3]
  inhibition: -1%

## CC(=O)OCCn1c2nc(=O)[nH]c(=O)c-2nc2cc(C)c(C)cc21
[2]
  inhibition: 51%

## NC(=S)c1cn([C@@H]2O[C@H](CO)[C@@H](O)[C@H]2O)c2ncnc(N)c12
[2]
  inhibition: 72.2%

## COC1=C(N)C(=O)c2nc(-c3nc(C(=O)O)c(C)c(-c4ccc(OC)c(OC)c4O)c3N)ccc2C1=O
[2]
  inhibition: 66.3%

## CCc1cc2c(cc1Cl)nc1c(=O)[nH]c(=O)nc-1n2CCOc1ccc(-c2ccccc2)cc1
[3]
  inhibition: 13%

## CCc1cc2c(cc1Cl)nc1c(=O)[nH]c(=O)nc-1n2CCOCc1cccc(Br)c1
[3]
  inhibition: 17%

## CC(=O)Nc1cc2[nH]c3nc(=O)n(Cc4ccccc4)c(=O)c-3nc2cc1C
[2]
  inhibition: 32%

## CCc1cc2c(cc1Cl)nc1c(=O)[nH]c(=O)nc-1n2CCCOc1cccc(C(F)(F)F)c1
[3]
  inhibition: 19%

## CCc1cc2c(cc1Cl)nc1c(=O)[nH]c(=O)nc-1n2CCOc1ccc(F)cc1
[3]
  inhibition: 1%

## CCc1cc2c(cc1Cl)nc1c(=O)[nH]c(=O)nc-1n2CCCOc1ccc(-c2ccccc2)cc1
[3]
  inhibition: 8%

Source: ChEMBL document CHEMBL5380855, “Acetyl-Click Screening Platform Identifies Small-Molecule Inhibitors of Histone Acetyltransferase 1 (HAT1)” (J Med Chem, 2023)
